Data on 70 compounds can be found in PubChem BioAssay AID651576 (The Scripps Research Institute Molecular Screening Center, 2012).

The structures appear in SMILES notation. Several values for one entry are separate records, joined by “and”; a condition that tells them apart may be missing. Equal values may be shown once. Activity calls are given as the source filed them.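 The calls were made as follows: active = inhibition of at least 50%, averaged over three replicate wells; inactive = inhibition below 50%.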 Bounds are passed on as bounds.

The test system of the test is HCV core protein (core106) dimerization, Hepatitis C virus. The test can be described thus: disruption of HCV core self-association – biochemical, AlphaScreen luminescence, single dose 15 µM, powder samples, late-stage follow-up (AID 651576). Conditions: AlphaScreen GST/Flag-core106 dimerization, at 15 µM, hits give high values. Put shortly:
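material = HCV core106 dimerization between GST-tagged and Flag-tagged core106 proteins | medium = HEPES pH 7.5 with DTT and CHAPS | probe or stimulus = acceptor and donor beads at 20 µg/mL each | timing = protein preincubation 1 h at room temperature, 1 h per bead step | technique = AlphaScreen luminescence | evaluation = percent signal inhibition relative to uninhibited control wells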
In the case of `Cc1ccc(Cc2c(C)nc3nc(SCC(=O)NCCC(C)C)nn3c2C)cc1`, the inhibition is 43% (inactive). As to `Cc1ccc(Cc2c(C)nc3nc(SCC(=O)NCCN4CCN(S(=O)(=O)c5ccccc5)CC4)nn3c2C)cc1`, the inhibition was 62%.

Consider `CCN(CC)CCCNC(=O)CSc1nc2nc(C)c(Cc3ccc(C)cc3)c(C)n2n1`, for which the inhibition was 65%.

As to `Cc1ccc(Cc2c(C)nc3nc(SCC(=O)NCCCCCNC(=O)CSc4nc5nc(C)c(Cc6ccc(C)cc6)c(C)n5n4)nn3c2C)cc1`, the inhibition is 78%. Regarding `Cc1ccc(Cc2c(CCc3ccccc3)nc3nc(SCC(=O)NCCN4CCOCC4)nn3c2C)cc1`, the inhibition was 44% (inactive). Take `Cc1ccc(Cc2c(C)nc3nc(SCC(=O)NCCN4CCN(Cc5ccccc5)CC4)nn3c2C)cc1`: the inhibition was 66%. The figure for `CCCNC(=O)CSc1nc2nc(C)c(Cc3ccc(C)cc3)c(C)n2n1` is 38% (inactive).

As for `Cc1ccc(Cc2c(C)nc3nc(SCc4ccc(Cl)cc4)nn3c2C)cc1`, the inhibition is 52%. Take `Cc1ccc(Cc2c(C)nc3nc(SCC(=O)NCCCCNC(=O)CSc4nc5nc(C)c(Cc6ccc(C)cc6)c(C)n5n4)nn3c2C)cc1`: the inhibition is 88%.

As for `C=CCN1CCN(CCNC(=O)CSc2nc3nc(C)c(Cc4ccc(C)cc4)c(C)n3n2)CC1`, the inhibition was < 50% (inactive). Take `Cc1ccc(Cc2c(C)nc3nc(SCC(=O)NCCN4CCN(S(=O)(=O)c5ccc(C)cc5)CC4)nn3c2C)cc1`: the inhibition was < 50% (inactive). Consider `Cc1ccc(Cc2c(C)nc3nc(SCC(=O)NC4CCN(C(=O)CSc5nc6nc(C)c(Cc7ccc(C)cc7)c(C)n6n5)CC4)nn3c2C)cc1`, for which the inhibition is 80%. The figure for `Cc1ccc(Cc2c(C)nc3nc(SCC(=O)NCCN4CCCC4)nn3c2C)cc1` is < 50% (inactive). `Cc1ccc(Cc2c(C)nc3nc(SCC(=O)NC4CCCCCCC4)nn3c2C)cc1`: the inhibition was 59%. With `Cc1ccc(Cc2c(C)nc3nc(SCC(=O)NCC4CCCCN4C(=O)CSc4nc5nc(C)c(Cc6ccc(C)cc6)c(C)n5n4)nn3c2C)cc1` (stereo not given), the inhibition was 93%.

As for `Cc1ccc(Cc2c(C)nc3nc(SCC(=O)N[C@H]4CCCN(C(=O)CSc5nc6nc(C)c(Cc7ccc(C)cc7)c(C)n6n5)C4)nn3c2C)cc1`, the inhibition was 85%. Take `Cc1ccc(Cc2c(C)nc3nc(SCC(=O)NCCC4=CCCCC4)nn3c2C)cc1`: the inhibition is 22% (inactive). For `Cc1ccc(Cc2c(C)nc3nc(SCC(=O)NC4CCCC(NC(=O)CSc5nc6nc(C)c(Cc7ccc(C)cc7)c(C)n6n5)C4)nn3c2C)cc1` (stereo not given), the inhibition was 98%. Consider `Cc1ccc(Cc2c(C)nc3nc(SCC(=O)NCC[N+]4(C)CCOCC4)nn3c2C)cc1`, for which the inhibition was 46% (inactive). `Cc1ccc(Cc2c(C)nc3nc(SCC(=O)NCCN4CCN(C(=O)c5ccc(F)cc5)CC4)nn3c2C)cc1`: the inhibition is < 50% (inactive). The figure for `CCCN1CCN(CCNC(=O)CSc2nc3nc(C)c(Cc4ccc(C)cc4)c(C)n3n2)CC1` is < 50% (inactive). Consider `Cc1ccc(Cc2c(C)nc3nc(SCC(=O)NCCN4CCNCC4)nn3c2C)cc1`, for which the inhibition is 51%. The figure for `Cc1ccc(Cc2c(C)nc3nc(SCC(=O)N4CCN(Cc5ccc(F)cc5)CC4)nn3c2C)cc1` is 10% (inactive); for `CC(=O)N1CCN(CCNC(=O)CSc2nc3nc(C)c(Cc4ccc(C)cc4)c(C)n3n2)CC1` it is < 50% (inactive); for `Cc1ccc(Cc2c(C)nc3nc(SCC(=O)NCCN4CCCN(C(=O)c5ccccc5)CC4)nn3c2C)cc1` it is < 50% (inactive).

For the compound `Cc1ccc(Cc2c(C)nc3nc(SCC(=O)NC4CCC(NC(=O)CSc5nc6nc(C)c(Cc7ccc(C)cc7)c(C)n6n5)CC4)nn3c2C)cc1` (stereo not given), the inhibition is 92%. Consider `CCN(CC)C(=O)CSc1nc2nc(C)c(Cc3ccc(C)cc3)c(C)n2n1`, for which the inhibition is 11% (inactive). `Cc1ccc(Cc2c(C)nc3nc(SCC(=O)NCCN4CCN(CCc5ccccc5)CC4)nn3c2C)cc1`: the inhibition was 65%. Regarding `Cc1cccc(Cc2c(C)nc3nc(SCC(=O)N4CCCCCC4)nn3c2C)c1`, the inhibition was 71%.

Turning to `Cc1cccc(Cc2c(C)nc3nc(SCC(=O)NCC(C)NC(=O)CSc4nc5nc(C)c(Cc6cccc(C)c6)c(C)n5n4)nn3c2C)c1` (stereo not given), the inhibition is 67%.

For `Cc1nc2nc(SCC(=O)NCCN3CCOCC3)nn2c(C)c1Cc1ccncc1`, the inhibition is -11% (inactive). Turning to `C#CCN1CCN(CCNC(=O)CSc2nc3nc(C)c(Cc4ccc(C)cc4)c(C)n3n2)CC1`, the inhibition is < 50% (inactive). The figure for `Cc1ccc(Cc2c(C)nc3nc(SCC(=O)NCCCN4CCCCCC4)nn3c2C)cc1` is 16% (inactive); for `Cc1ccc(Cc2c(CCc3ccccc3)nc3nc(SC(Cc4ccccc4)C(=O)NCCN4CCOCC4)nn3c2C)cc1` (stereo not given) it is 85%. `Cc1ccc(Cc2c(C)nc3nc(SCC(=O)N4CCCC4)nn3c2C)cc1`: the inhibition is 87%.

As to `Cc1nc2nc(SCC(=O)NCCCNC(=O)CSc3nc4nc(C)c(Cc5ccncc5)c(C)n4n3)nn2c(C)c1Cc1ccncc1`, the inhibition is < 50% (inactive). In the case of `Cc1ccc(Cc2c(C)nc3nc(SCC(=O)NCCCNC(=O)CSc4nc5nc(C)c(Cc6ccc(C)cc6)c(C)n5n4)nn3c2C)cc1`, the inhibition was 96%. The same measure for `Cc1ccc(Cc2c(C)nc3nc(SCC(=O)NCCC4CCOCC4)nn3c2C)cc1`: < 50% (inactive); for `Cc1ccc(Cc2c(C)nc3nc(SCC(=O)NCC[N+]4(Cc5ccc(F)cc5)CCN(Cc5ccc(F)cc5)CC4)nn3c2C)cc1`: < 50% (inactive). Regarding `Cc1ccc(Cc2c(C)nc3nc(SCC(=O)N4CCN(Cc5ccc(Cl)cc5)CC4)nn3c2C)cc1`, the inhibition is 44% (inactive). As to `Cc1ccc(Cc2c(C)nc3nc(SCC(=O)NCCN4CCN(C(=O)OC(C)(C)C)CC4)nn3c2C)cc1`, the inhibition is 51%. As to `Cc1ccc(Cc2c(C)nc3nc(SCC(=O)NCCN4CCCN(S(C)(=O)=O)CC4)nn3c2C)cc1`, the inhibition was 53%. Take `Cc1ccc(Cc2c(C)nc3nc(SCC(=O)NCCN4CCCCC4)nn3c2C)cc1`: the inhibition was 56%. Regarding `Cc1ccc(Cc2c(C)nc3nc(SCC(=O)N4CCN(Cc5ccc(C)cc5)CC4)nn3c2C)cc1`, the inhibition is 14% (inactive).

For the compound `Cc1ccc(Cc2c(C)nc3nc(SCC(=O)NCCN4CCN(C(=O)c5ccccc5)CC4)nn3c2C)cc1`, the inhibition was < 50% (inactive).

For the compound `Cc1ccc(Cc2c(C)nc3nc(SCC(=O)NCCN4CCN(C(=O)C(C)C)CC4)nn3c2C)cc1`, the inhibition was < 50% (inactive). For `Cc1ccc(Cc2c(C)nc3nc(SCC(=O)NCC4CCN(C(=O)CSc5nc6nc(C)c(Cc7ccc(C)cc7)c(C)n6n5)CC4)nn3c2C)cc1`, the inhibition was 89%. With `Cc1ccc(Cc2c(C)nc3nc(SCC(=O)NCCCCCCNC(=O)CSc4nc5nc(C)c(Cc6ccc(C)cc6)c(C)n5n4)nn3c2C)cc1`, the inhibition was 88%. With `Cc1nc2nc(SCC(=O)N3CCN(C(=O)CSc4nc5nc(C)c(Cc6ccc(Br)cc6)c(C)n5n4)CC3)nn2c(C)c1Cc1ccc(Br)cc1`, the inhibition was 25% (inactive). For `Cc1ccc(Cc2c(C)nc3nc(SCC(=O)NCCN4CCCCCC4)nn3c2C)cc1`, the inhibition is 97% and 82%. The figure for `Cc1ccc(Cc2c(C)nc3nc(SCC(=O)N4CCSCC4)nn3c2C)cc1` is 63%; for `Cc1ccc(Cc2c(C)nc3nc(SCC(=O)NCCN4CCCN(S(=O)(=O)c5ccc(C)cc5)CC4)nn3c2C)cc1` it is 79%. Turning to `Cc1ccc(Cc2c(C)nc3nc(SCC(=O)N4CCNCC4)nn3c2C)cc1`, the inhibition was 42% (inactive). Consider `Cc1ccc(Cc2c(C)nc3nc(SCC(=O)NCCN4CCCN(C(=O)c5ccc(F)cc5)CC4)nn3c2C)cc1`, for which the inhibition was < 50% (inactive). As for `Cc1ccc(Cc2c(C)nc3nc(SCC(=O)N4CCN(Cc5ccc(Br)cc5)CC4)nn3c2C)cc1`, the inhibition was 43% (inactive). Regarding `CCCNC(=O)CSc1nc2nc(C)c(Cc3cccc(C)c3)c(C)n2n1`, the inhibition is 33% (inactive). The same measure for `Cc1ccc(Cc2c(C)nc3nc(SCC(=O)NCc4ccc(CNC(=O)CSc5nc6nc(C)c(Cc7ccc(C)cc7)c(C)n6n5)cc4)nn3c2C)cc1`: 89%. As for `Cc1ccc(Cc2c(C)nc3nc(SCC(=O)NCCN4CCN(S(C)(=O)=O)CC4)nn3c2C)cc1`, the inhibition was < 50% (inactive).

For `Cc1ccc(Cc2c(C)nc3nc(SCC(=O)NCCN4CCCN(S(=O)(=O)c5ccccc5)CC4)nn3c2C)cc1`, the inhibition is 83%.

For `Cc1ccc(Cc2c(C)nc3nc(SCC(=O)N4CCOCC4)nn3c2C)cc1`, the inhibition was 13% (inactive).

As for `Cc1ccc(Cc2c(C)nc3nc(SCC(=O)Nc4ccccc4NC(=O)CSc4nc5nc(C)c(Cc6ccc(C)cc6)c(C)n5n4)nn3c2C)cc1`, the inhibition is 80%. In the case of `Cc1cccc(Cc2c(C)nc3nc(SCC(=O)NC4CCN(C(=O)CSc5nc6nc(C)c(Cc7cccc(C)c7)c(C)n6n5)C4)nn3c2C)c1` (stereo not given), the inhibition is 80%. As to `Cc1ccc(Cc2c(C)nc3nc(SCC(=O)NCCN4CCCN(C(=O)OC(C)(C)C)CC4)nn3c2C)cc1`, the inhibition was < 50% (inactive). Take `Cc1ccc(Cc2c(C)nc3nc(SCC(=O)N4C[C@@H]5C[C@H]4CN5C(=O)CSc4nc5nc(C)c(Cc6ccc(C)cc6)c(C)n5n4)nn3c2C)cc1`: the inhibition was 67%. As for `Cc1ccc(Cc2c(C)nc3nc(SCC(=O)NCCN4CCN(Cc5ccc(F)cc5)CC4)nn3c2C)cc1`, the inhibition is 66%.

With `Cc1ccc(Cc2c(C)nc3nc(SCC(=O)N4CCN(C)CC4)nn3c2C)cc1`, the inhibition is 37% (inactive).

Regarding `Cc1nc2nc(SCC(=O)NCCN3CCOCC3)nn2c(C)c1Cc1ccc(Br)cc1`, the inhibition was < 50% (inactive). In the case of `Cc1ccc(Cc2c(C)nc3nc(SCC(=O)NCCN4CCN(Cc5ccc(Cl)cc5)CC4)nn3c2C)cc1`, the inhibition was 87%. With `Cc1ccc(Cc2c(C)nc3nc(SCC(=O)NCCN(C)C)nn3c2C)cc1`, the inhibition is < 50% (inactive). As to `Cc1ccc(Cc2c(C)nc3nc(SCC(=O)NCCN4CCCNCC4)nn3c2C)cc1`, the inhibition is < 50% (inactive).
